Legend:
[1] = molecular target: Muscarinic receptor M2 and M3 (Rattus norvegicus) (UniProt P08483+P10980); assay: Selectivity ratio of Ki for muscarinic M2 receptor in Sprague-Dawley rat left atria to Ki for muscarinic M3 receptor in Sprague-Dawley rat submandibulary gland
[2] = molecular target: T1, Muscarinic acetylcholine receptor M2 (Rattus norvegicus, UniProt P10980); assay: Displacement of [3H]NMS from muscarinic M2 receptor in Sprague-Dawley rat left atria after 60 mins
T1 sequence (P10980 whole entry): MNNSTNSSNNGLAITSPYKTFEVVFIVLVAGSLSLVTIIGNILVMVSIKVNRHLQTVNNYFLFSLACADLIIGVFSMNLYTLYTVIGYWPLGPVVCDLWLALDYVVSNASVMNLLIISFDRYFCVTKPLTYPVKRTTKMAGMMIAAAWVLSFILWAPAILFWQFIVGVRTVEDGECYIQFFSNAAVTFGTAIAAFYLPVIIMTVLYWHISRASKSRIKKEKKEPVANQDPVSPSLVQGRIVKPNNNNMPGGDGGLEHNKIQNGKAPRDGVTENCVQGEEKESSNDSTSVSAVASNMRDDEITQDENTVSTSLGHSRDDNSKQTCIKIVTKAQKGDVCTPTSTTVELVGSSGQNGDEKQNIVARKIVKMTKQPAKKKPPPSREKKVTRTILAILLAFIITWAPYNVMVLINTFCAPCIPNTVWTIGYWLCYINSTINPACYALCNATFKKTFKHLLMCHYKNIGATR
Method in brief: (§1)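 Membranes from male SD rat (220–250 g) left atria (M2) or submandibulary glands (M3). Tissue homogenised in ice-cold 0.32 M sucrose/50 mM Tris pH 7.4, then spun at 1000g and 20000g, all steps at 4 °C. Membranes (0.1 mg protein) incubated 60 min at 37 °C with 0.4 nM [3H]NMS plus increasing test concentrations. Filtration read-out. IC50 converted to Ki by Cheng–Prusoff, mean SEM.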

[3] = molecular target: Muscarinic acetylcholine receptor M3 (Rattus norvegicus, UniProt P08483); assay: Displacement of [3H]NMS from muscarinic M3 receptor in Sprague-Dawley rat submandibulary gland after 60 mins; method in brief: as §1
[4] = molecular target: Muscarinic acetylcholine receptor M3 (Cavia porcellus, UniProt Q8VH26); assay: Antagonist activity at muscarinic M3 receptor in guinea pig ilea assessed as inhibition of carbachol-induced contraction; conditions: read-out: pA2 (converted)
Method in brief: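 Ileal strips (1.5 cm) in 10 ml baths of Kreb's solution under 1000 mg load, equilibrated 30 min with fluid changed every 15 min. Isotonic recording. Cumulative carbachol curve with roughly 3-fold steps, each added once the prior response was steady. Responses expressed as % of control maximum. Antagonist at three concentrations. pA2 by Schild analysis.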

Muscarinic receptor 2 = molecular target: T2, Muscarinic receptor 2 (Cavia porcellus, UniProt Q8VH27); assay: Antagonist activity at muscarinic M2 receptor in guinea pig left atria assessed as inhibition of carbachol-induced […]; conditions: read-out: pA2 (converted)
T2 sequence (Q8VH27 whole entry): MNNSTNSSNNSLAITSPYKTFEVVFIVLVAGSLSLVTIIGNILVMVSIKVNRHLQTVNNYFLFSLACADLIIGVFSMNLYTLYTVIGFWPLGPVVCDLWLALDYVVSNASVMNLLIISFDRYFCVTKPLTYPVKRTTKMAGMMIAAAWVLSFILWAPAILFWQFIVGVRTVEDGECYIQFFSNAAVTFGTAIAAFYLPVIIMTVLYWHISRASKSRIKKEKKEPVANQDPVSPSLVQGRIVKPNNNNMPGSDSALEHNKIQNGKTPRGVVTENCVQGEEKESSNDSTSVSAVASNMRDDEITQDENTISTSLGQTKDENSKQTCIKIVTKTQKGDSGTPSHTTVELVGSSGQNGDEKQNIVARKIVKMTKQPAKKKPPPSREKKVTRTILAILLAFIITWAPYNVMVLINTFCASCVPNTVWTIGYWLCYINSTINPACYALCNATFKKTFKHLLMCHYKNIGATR
Method in brief: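 Isolated left atria in Kreb's solution under 500 mg tension, stabilised 45 min, then electrically paced (2 Hz, 6 ms, 10 V square-wave submaximal pulses). Inotropic response recorded isometrically. Cumulative carbachol curves expressed as % of contraction before agonist. Antagonist tested at two or three concentrations. pA2 obtained by Schild analysis.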

Sequence of Muscarinic acetylcholine receptor M3 (Cavia porcellus, UniProt Q8VH26) (Q8VH26 whole entry): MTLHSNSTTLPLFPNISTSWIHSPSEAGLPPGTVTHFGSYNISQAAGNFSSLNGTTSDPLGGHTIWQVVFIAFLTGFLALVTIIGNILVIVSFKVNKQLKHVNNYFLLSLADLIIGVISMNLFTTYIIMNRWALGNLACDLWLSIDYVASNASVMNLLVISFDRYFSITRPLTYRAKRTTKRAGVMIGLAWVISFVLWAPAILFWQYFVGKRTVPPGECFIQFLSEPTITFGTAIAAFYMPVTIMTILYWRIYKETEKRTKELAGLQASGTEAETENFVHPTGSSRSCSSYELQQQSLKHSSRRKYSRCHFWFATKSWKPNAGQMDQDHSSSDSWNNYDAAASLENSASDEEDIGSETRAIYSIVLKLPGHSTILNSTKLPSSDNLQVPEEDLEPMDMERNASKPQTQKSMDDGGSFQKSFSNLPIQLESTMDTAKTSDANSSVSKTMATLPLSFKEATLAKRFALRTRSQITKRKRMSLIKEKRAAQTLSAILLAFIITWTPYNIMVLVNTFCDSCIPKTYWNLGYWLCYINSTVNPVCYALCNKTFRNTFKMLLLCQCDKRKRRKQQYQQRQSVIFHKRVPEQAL
Sequence of Muscarinic receptor M2 and M3 (Rattus norvegicus) (P08483 whole entry, looked up, one chain of several): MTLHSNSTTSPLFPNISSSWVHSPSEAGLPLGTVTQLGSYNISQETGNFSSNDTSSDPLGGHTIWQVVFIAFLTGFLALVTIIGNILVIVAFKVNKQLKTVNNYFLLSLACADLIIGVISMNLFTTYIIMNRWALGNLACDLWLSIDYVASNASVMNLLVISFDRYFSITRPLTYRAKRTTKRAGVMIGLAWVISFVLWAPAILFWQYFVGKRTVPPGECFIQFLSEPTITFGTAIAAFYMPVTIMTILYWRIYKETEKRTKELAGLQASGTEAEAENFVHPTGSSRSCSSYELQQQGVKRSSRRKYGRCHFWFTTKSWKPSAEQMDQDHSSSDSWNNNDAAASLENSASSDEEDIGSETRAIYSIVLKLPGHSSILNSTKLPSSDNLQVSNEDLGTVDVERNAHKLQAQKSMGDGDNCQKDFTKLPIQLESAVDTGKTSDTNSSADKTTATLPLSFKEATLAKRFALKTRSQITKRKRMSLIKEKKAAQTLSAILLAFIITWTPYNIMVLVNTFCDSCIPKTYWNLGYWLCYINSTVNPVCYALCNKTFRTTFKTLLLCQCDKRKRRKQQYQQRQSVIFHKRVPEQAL
Sequence of Muscarinic acetylcholine receptor M3 (Rattus norvegicus, UniProt P08483) (P08483 whole entry): as the sequence (P08483 whole entry, looked up, one chain of several) above

## CC(=O)O[C@H]1C[C@@H]2C[C@@H](OC(=O)Cc3ccccc3)C[C@@H]1N2C
[1]
  Ratio Ki: 13
[2]
  Ki: 12 µM
[3]
  Ki: 0.92 µM
[4]
  Kb: 0.123 µM
Muscarinic receptor 2
  Kb: 1.1 µM

## CC(=O)O[C@@H]1C[C@@H]2C[C@H](OC(=O)c3ccccc3)C[C@@H]1N2C
[1]
  Ratio Ki: 1.1
[2]
  Ki: 77 µM
[3]
  Ki: 71 µM

## CC(=O)O[C@H]1C[C@@H]2C[C@@H](OC(=O)c3ccccc3[N+](=O)[O-])C[C@@H]1N2C
[1]
  Ratio Ki: 2.6
[2]
  Ki: 9.8 µM
[3]
  Ki: 3.7 µM
[4]
  Kb: 0.389 µM
Muscarinic receptor 2
  Kb: 0.851 µM

## CC(=O)O[C@@H]1C[C@@H]2C[C@H](OC(=O)c3ccccc3Cl)C[C@@H]1N2C
[1]
  Ratio Ki: 1.1
[2]
  Ki: 95 µM
[3]
  Ki: 83 µM

## CC(=O)O[C@H]1C[C@@H]2C[C@@H](OC(=O)c3ccccc3)C[C@@H]1N2C
[1]
  Ratio Ki: 4
[2]
  Ki: 10.7 µM
[3]
  Ki: 2.7 µM
[4]
  Kb: 0.309 µM
Muscarinic receptor 2
  Kb: 1.32 µM

## CC(=O)O[C@@H]1C[C@@H]2C[C@H](OC(=O)Cc3ccccc3)C[C@@H]1N2C
[1]
  Ratio Ki: 0.9
[2]
  Ki: 86 µM
[3]
  Ki: 95 µM

## CC(=O)O[C@H]1C[C@@H]2C[C@@H](OC(=O)c3ccccc3Cl)C[C@@H]1N2C
[1]
  Ratio Ki: 6.3
[2]
  Ki: 8.8 µM
[3]
  Ki: 1.4 µM
[4]
  Kb: 0.275 µM
Muscarinic receptor 2
  Kb: 0.631 µM

## CC(=O)O[C@@H]1C[C@@H]2C[C@H](OC(=O)c3ccccc3[N+](=O)[O-])C[C@@H]1N2C
[1]
  Ratio Ki: 1.3
[2]
  Ki: 84 µM
[3]
  Ki: 66 µM

Source: ChEMBL document CHEMBL2321697, “The effect of absolute configuration on activity, subtype selectivity (M3/M2) of 3α-acyloxy-6β-acetoxyltropane derivatives as muscarinic M3 receptor antagonists” (Bioorg Med Chem, 2013)
